# From PMC3690436 (Journal of nuclear medicine : official publication, Society …, 2009)
# Columns and labels:
# [1] = humans; ref Ulrich Elben, written communication, 2008; cited from earlier work
# [2] = Tolerability of tariquidar in healthy volunteers; format: in vivo, human; settings: 2 mg/kg BW i.v., 5 healthy male subjects
# [3] = biological target: P-gp at the human blood-brain barrier (Homo sapiens, UniProt P08183)
# P-gp [4] = biological target: T1, P-gp (Homo sapiens, UniProt P08183); settings: cited from earlier work
# P-gp [5] = biological target: T1, P-gp; assay: Rhodamine-123 efflux assay in peripheral white blood cells; format: cell-based
# In short: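 Fresh whole blood (18 mL) was drawn from each of the 5 volunteers before dosing. Isolated white blood cells were incubated at 37°C with Rh-123 (0.2 μg/mL) and 10 dilutions of test compound in DMSO (final 0.01 nM–1 μM), in duplicate. Rh-123 accumulation (mean fluorescence per cell) was read by FACS. EC50 came from hyperbolic dose-response fits, given as mean±SD over the 5 donors.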
# [6] = cited from earlier work
# [7] = Arterial blood and metabolite analysis of; format: in vivo, human; settings: 2 mg/kg i.v.
# P-gp [8] = settings: rats, cited from earlier work
# [9] = Tariquidar concentration in venous plasma by LC/MS; format: in vivo, human
# P-gp [10] = settings: in vitro; cited from earlier work
# MRP1 = settings: cited from earlier work
# P-gp [11] = settings: non-human primates, infusion of 20 mg/kg/2 hr; cited from earlier work
# T1 sequence (P08183 whole entry): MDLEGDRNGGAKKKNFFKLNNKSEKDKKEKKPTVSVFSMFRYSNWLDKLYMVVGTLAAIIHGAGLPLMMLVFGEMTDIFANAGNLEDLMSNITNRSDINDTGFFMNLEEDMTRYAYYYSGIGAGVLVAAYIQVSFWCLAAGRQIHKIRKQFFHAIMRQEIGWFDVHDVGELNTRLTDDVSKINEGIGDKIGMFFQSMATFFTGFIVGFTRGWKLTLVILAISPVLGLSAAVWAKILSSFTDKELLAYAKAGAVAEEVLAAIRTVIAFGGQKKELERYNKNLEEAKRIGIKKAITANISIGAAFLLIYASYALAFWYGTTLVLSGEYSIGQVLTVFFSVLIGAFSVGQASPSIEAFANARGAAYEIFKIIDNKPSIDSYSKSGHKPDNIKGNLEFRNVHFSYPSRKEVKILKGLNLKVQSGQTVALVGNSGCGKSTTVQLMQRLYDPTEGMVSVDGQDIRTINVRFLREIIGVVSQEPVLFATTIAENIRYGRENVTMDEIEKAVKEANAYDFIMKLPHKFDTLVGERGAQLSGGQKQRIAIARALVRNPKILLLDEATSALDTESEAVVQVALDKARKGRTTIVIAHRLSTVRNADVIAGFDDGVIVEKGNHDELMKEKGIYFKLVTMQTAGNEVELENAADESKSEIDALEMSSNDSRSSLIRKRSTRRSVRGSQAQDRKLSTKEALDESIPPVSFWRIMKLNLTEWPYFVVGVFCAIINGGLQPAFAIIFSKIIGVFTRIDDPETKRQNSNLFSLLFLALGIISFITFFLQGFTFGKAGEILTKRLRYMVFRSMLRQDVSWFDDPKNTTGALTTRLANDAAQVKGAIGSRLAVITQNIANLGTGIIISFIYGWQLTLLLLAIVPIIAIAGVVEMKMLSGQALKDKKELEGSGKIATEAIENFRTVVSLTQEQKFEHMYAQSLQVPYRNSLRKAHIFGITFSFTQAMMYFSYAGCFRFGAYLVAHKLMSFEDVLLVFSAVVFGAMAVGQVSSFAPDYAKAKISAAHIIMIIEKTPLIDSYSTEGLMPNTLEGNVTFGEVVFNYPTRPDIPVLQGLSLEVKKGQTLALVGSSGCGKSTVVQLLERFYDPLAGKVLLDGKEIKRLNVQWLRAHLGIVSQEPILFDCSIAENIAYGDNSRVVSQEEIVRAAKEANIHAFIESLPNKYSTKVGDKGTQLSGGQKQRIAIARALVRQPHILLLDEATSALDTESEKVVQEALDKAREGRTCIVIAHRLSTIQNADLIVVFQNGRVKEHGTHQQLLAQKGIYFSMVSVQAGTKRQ
# P-gp at the human blood-brain barrier, sequence (P08183 whole entry): as above
structure (smiles),measurement,setting,value
"COc1cc2c(cc1OC)CN(CCc1ccc(NC(=O)c3cc(OC)c(OC)cc3NC(=O)c3cnc4ccccc4c3)cc1)CC2 [tariquidar, Tariquidar]",Binding to plasma proteins,[1],99.5%
same,Mild adverse events possibly related to study medication,[2],"mild hypotension, headache and nausea, each in one patient and dizziness in 2 patients"
same,Tolerability,[2],well tolerated without occurrence of severe or serious adverse events
same,Maximum increase of brain radioactivity versus baseline (t=40 min),"[3]; scan 1, at 5 min after end of tariquidar infusion (t=75 min), 2 mg/kg i.v.",+74%
same,Increase of brain radioactivity versus baseline (t=40 min),"[3]; scan 1, at 35 min after end of tariquidar infusion (t=115 min), on average",+10%
same,CNS activity of loperamide (reduction in pupil diameter) after inhibitor,"P-gp [4]; humans, tariquidar 2 mg/kg BW",not affected
same,EC50,P-gp [5],0.773 nM
same,Tariquidar-related material in plasma existing as unchanged parent compound,[6]; monkey plasma,> 95%
same,Elimination half-life,[6]; monkey,5 h
same,Influence of tariquidar on the metabolism of (R)-11C-verapamil,[7],did not have significant influence
same,Plasma tariquidar concentration at the time of the PET scan,P-gp [8]; 15 mg/kg,"about 1,400 ng/mL"
same,Increase of (R)-11C-verapamil DVs,P-gp [8]; plasma tariquidar levels about 500 ng/mL,3-4 fold
same,Increase of the (R)-11C-verapamil DV,P-gp [8]; tariquidar 15 mg/kg,12 fold
same,Plasma concentration of tariquidar during the second PET scan,"[9]; 200-240 min after start of infusion, 2 mg/kg i.v., mean±SD",490 ± 166 ng/mL
same,Plasma concentration relative to EC50 for inhibition of Rh-123 efflux,[9]; at 24 h after tariquidar infusion,424 fold
same,Concentration of unbound tariquidar in plasma,"[9]; at the time of the second scan, corrected for 99.5% protein binding",2.45 ± 0.83 ng/mL
same,Plasma concentration relative to EC50 for inhibition of Rh-123 efflux,[9]; during second PET scan,980 fold
same,concentration at 24 h,"[9]; male, human, plasma, intravenous, 2 mg/kg",212 ± 24 ng/mL
same,Duration of P-gp inhibitory effect after removal from the incubation medium,P-gp [10],up to 22 h
same,Inhibition of MRP1,MRP1,does not inhibit
C/C=C/C[C@@H](C)C(=O)[C@H]1C(=O)N[C@@H](C(C)C)C(=O)N(C)CC(=O)N(C)[C@@H](CC(C)C)C(=O)N[C@@H](C(C)C)C(=O)N(C)[C@@H](CC(C)C)C(=O)N[C@@H](C)C(=O)N[C@H](C)C(=O)N(C)[C@@H](CC(C)C)C(=O)N(C)[C@@H](CC(C)C)C(=O)N(C)[C@@H](C(C)C)C(=O)N1C [valspodar],Increase of brain uptake of racemic 11C-verapamil,P-gp [11],4.61 fold
C=C[C@H]1C[N@@]2CC[C@H]1C[C@@H]2[C@@H](O)c1ccnc2ccc(OC)cc12 [quinidine],CNS pharmacologic effect of loperamide when inhibitor co-administered,P-gp [4]; 8 healthy volunteers,caused respiratory depression
